In brackets after ≈: the same amount, converted by molar mass.
Experiments:
[1] = Ratio of EC50 for microtubule depolymerization in […] cells to IC50 for human MDA-MB-435 cells
MDA-MB-435 = assay: Growth inhibition of human MDA-MB-435 cells after 48 hrs by sulforhodamine B assay; assay type: functional; conditions: MDA-MB-435, 48 h
Outline: (§1)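 NCI 60 human cancer cell line screen run at the National Cancer Institute. Cells had 48 h continuous exposure, and proliferation was read by sulforhodamine B staining. GI50 (50% growth inhibition) was taken from dose–response curves.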

DU-145 = assay: Growth inhibition of human DU145 cells after 48 hrs by sulforhodamine B assay; assay type: functional; conditions: DU-145, 48 h; outline: as §1
CCRF-CEM = assay: Growth inhibition of human CCRF-CEM cells after 48 hrs by sulforhodamine B assay; assay type: functional; outline: as §1
M14 = assay: Growth inhibition of human M14 cells after 48 hrs by sulforhodamine B assay; assay type: functional; conditions: M14, 48 h; outline: as §1
SF-539 = assay: Growth inhibition of human SF539 cells after 48 hrs by sulforhodamine B assay; assay type: functional; conditions: SF-539, 48 h; outline: as §1
HOP-92 = assay: Growth inhibition of human HOP92 cells after 48 hrs by sulforhodamine B assay; assay type: functional; conditions: HOP-92, 48 h; outline: as §1
L1210 [2] = assay: Antitumor activity against mouse L1210 cells xenografted in DBA2 mouse assessed as reduction in tumor volume at 50 mg/kg, ip QD administered on alternate days for 17 days measured on day 23; assay type: functional; conditions: route intraperitoneal
Outline: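 Female DBA2 mice, 5–7 weeks old, four per group. L1210 cells, passaged through a mouse, were washed three times in PBS and resuspended at 4.0 × 10^6 cells/mL. 100 µL (200,000 cells) was given sc to the flank on day 0. Vehicle-only controls. Tumor length and width were measured by caliper, and volume was compared on day 23.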

[3] = Solubility of the compound in water by multiscreen solubility; assay type: physicochemical
Outline: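 Aqueous solubility was measured with a modified Multiscreen Solubility filter-plate protocol. The assay ceiling is 500 µM, and two independent experiments were run.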

LOX IMVI = assay: Growth inhibition of human LOXIMVI cells after 48 hrs by sulforhodamine B assay; assay type: functional; outline: as §1
Mus musculus [4] = assay: Toxicity in DBA2 mouse assessed as change in color, weight and size in liver at 75 mg/kg, ip QD administered on alternate days for 17 days measured on day 23 relative to control; assay type: organism-based; set-up: dose 75 mg/kg, route intraperitoneal; conditions: in vivo, 408 h
Outline: (§2)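 Healthy female DBA2 mice, 5–7 weeks old, five per group, received 75 mg/kg ip on days 1, 5, 9, 13 and 17. Vehicle was PET (PEG400/ethanol/Tween 80, 6:3:1), 5% glucose and DMSO, with final ethanol 15% and DMSO 10%. Controls received 100 µL vehicle. Body weight was measured every other day. At sacrifice on day 23, blood counts (hematocrit, WBC, granulocytes, platelets) and liver, kidney and spleen appearance and weight were assessed.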

Mus musculus [5] = assay: Toxicity in DBA2 mouse assessed as change in granulocyte count at 75 mg/kg, ip QD administered on alternate days for 17 days measured on day 23 relative to control; assay type: organism-based; set-up: dose 75 mg/kg, route intraperitoneal; conditions: in vivo, 408 h; outline: as §2
UACC-257 = assay: Growth inhibition of human UACC257 cells after 48 hrs by sulforhodamine B assay; assay type: functional; conditions: UACC-257, 48 h
Outline: (§3)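 Tested in the NCI 60 human cancer cell line panel. Cells were exposed continuously for 48 h and proliferation was read by sulforhodamine B staining. GI50 (concentration for 50% growth inhibition), TGI (total growth inhibition) and LC50 were taken from dose–response curves.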

OVCAR-3 = assay: Growth inhibition of human OVCAR3 cells after 48 hrs by sulforhodamine B assay; assay type: functional; conditions: OVCAR-3, 48 h; outline: as §1
A549 = assay: Growth inhibition of human A549 cells after 48 hrs by sulforhodamine B assay; assay type: functional; conditions: A549, 48 h; outline: as §1
NCI-H460 = assay: Growth inhibition of human NCI-H460 cells after 48 hrs by sulforhodamine B assay; assay type: functional; conditions: NCI-H460, 48 h; outline: as §1
SK-MEL-5 = assay: Growth inhibition of human SK-MEL-5 cells after 48 hrs by sulforhodamine B assay; assay type: functional; conditions: SK-MEL-5, 48 h; outline: as §1
SF-268 = assay: Growth inhibition of human SF268 cells after 48 hrs by sulforhodamine B assay; assay type: functional; conditions: SF-268, 48 h; outline: as §1
L1210 [6] = assay: Cytotoxicity against mouse L1210 cells by MTT assay; assay type: functional, cell-based
ACHN = assay: Growth inhibition of human ACHN cells after 48 hrs by sulforhodamine B assay; assay type: functional; outline: as §1
B16 = assay: Cytotoxicity against mouse B16 cells by MTT assay; assay type: functional, cell-based
786-0 = assay: Growth inhibition of human 786-0 cells after 48 hrs by sulforhodamine B assay; assay type: functional; conditions: 786-0, 48 h; outline: as §1
OVCAR-5 = assay: Growth inhibition of human OVCAR5 cells after 48 hrs by sulforhodamine B assay; assay type: functional; conditions: OVCAR-5, 48 h; outline: as §1
SK-MEL-2 = assay: Growth inhibition of human SK-MEL-2 cells after 48 hrs by sulforhodamine B assay; assay type: functional; conditions: SK-MEL-2, 48 h; outline: as §1
[7] = Growth inhibition of human NCI-ADR-RES cells after 48 hrs by sulforhodamine B assay; assay type: functional; outline: as §1
RXF 393 = assay: Growth inhibition of human RXF393 cells after 48 hrs by sulforhodamine B assay; assay type: functional; conditions: RXF 393, 48 h; outline: as §1
SK-MEL-28 = assay: Growth inhibition of human SK-MEL-28 cells after 48 hrs by sulforhodamine B assay; assay type: functional; conditions: SK-MEL-28, 48 h; outline: as §1
SK-OV-3 = assay: Growth inhibition of human SKOV3 cells after 48 hrs by sulforhodamine B assay; assay type: functional; conditions: SK-OV-3, 48 h; outline: as §3
MOLT-4 = assay: Growth inhibition of human MOLT4 cells after 48 hrs by sulforhodamine B assay; assay type: functional; conditions: MOLT-4, 48 h; outline: as §1
HCC 2998 = assay: Growth inhibition of human HCC2998 cells after 48 hrs by sulforhodamine B assay; assay type: functional; conditions: HCC 2998, 48 h; outline: as §1
MDA-MB-231 = assay: Growth inhibition of human MDA-MB-231 cells after 48 hrs by sulforhodamine B assay; assay type: functional; conditions: MDA-MB-231, 48 h; outline: as §1
A498 = assay: Growth inhibition of human A498 cells after 48 hrs by sulforhodamine B assay; assay type: functional; conditions: A498, 48 h; outline: as §1
MCF7 = assay: Growth inhibition of human MCF7 cells after 48 hrs by sulforhodamine B assay; assay type: functional; conditions: MCF7, 48 h; outline: as §1

## COc1ccc(/C=C(/C(C)=O)c2cc(OC)c(OC)c(OC)c2)cc1O
[1]
  Ratio: 10
MDA-MB-435
  GI50: 25.7 nM
MDA-MB-435; read-out: pTGI (converted)
  TGI: 75.9 nM
DU-145
  GI50: 257 nM
DU-145; read-out: pTGI (converted)
  TGI: 813 nM
CCRF-CEM
  GI50: 398 nM
CCRF-CEM; read-out: pTGI
  TGI: > 100000 nM
M14
  GI50: 209 nM
M14; read-out: pTGI
  TGI: > 100000 nM
SF-539
  GI50: 302 nM
SF-539; read-out: pTGI
  TGI: > 100000 nM
HOP-92
  GI50: 3310 nM
HOP-92; read-out: pTGI
  TGI: > 100000 nM
L1210 [2]
  inhibition in vivo at 50 mg/kg: 35%
[3]
  solubility: 456 µM (≈ 163 µg/mL)
LOX IMVI
  GI50: 417 nM
LOX IMVI; read-out: pTGI
  TGI: > 100000 nM
Mus musculus [4]
  Activity: Non-toxic
Mus musculus [5]
  Activity: Non-toxic
UACC-257
  GI50: 186 nM
UACC-257; read-out: pTGI
  TGI: > 100000 nM
OVCAR-3
  GI50: 95.5 nM
OVCAR-3; read-out: pTGI (converted)
  TGI: 355 nM
A549
  GI50: 468 nM
A549; read-out: pTGI
  TGI: > 100000 nM
NCI-H460
  GI50: 263 nM
NCI-H460; read-out: pTGI (converted)
  TGI: 1320 nM
SK-MEL-5
  GI50: 132 nM
SK-MEL-5; read-out: pTGI (converted)
  TGI: 3090 nM
SF-268
  GI50: 363 nM
SF-268; read-out: pTGI (converted)
  TGI: 16600 nM
L1210 [6]
  IC50: 450 nM
ACHN
  GI50: 1230 nM
ACHN; read-out: pTGI
  TGI: > 100000 nM
B16
  IC50: 3500 nM
786-0
  GI50: 562 nM
786-0; read-out: pTGI (converted)
  TGI: 44700 nM
OVCAR-5
  GI50: 4270 nM
OVCAR-5; read-out: pTGI
  TGI: > 100000 nM
SK-MEL-2
  GI50: 513 nM
SK-MEL-2; read-out: pTGI
  TGI: > 100000 nM
[7]
  GI50: 110 nM
RXF 393
  GI50: 219 nM
SK-MEL-28
  GI50: 100000 nM
SK-MEL-28; read-out: pTGI
  TGI: > 100000 nM
SK-OV-3
  GI50: 417 nM
SK-OV-3; read-out: pTGI
  TGI: > 100000 nM
MOLT-4
  GI50: 316 nM
MOLT-4; read-out: pTGI
  TGI: > 100000 nM
HCC 2998
  GI50: 1320 nM
HCC 2998; read-out: pTGI (converted)
  TGI: 11500 nM
MDA-MB-231
  GI50: 575 nM
MDA-MB-231; read-out: pTGI
  TGI: > 100000 nM
A498
  GI50: 67.6 nM
A498; read-out: pTGI (converted)
  TGI: 550 nM
MCF7
  GI50: 195 nM
MCF7; read-out: pTGI
  TGI: > 100000 nM
